ChEMBL document CHEMBL1135749, “Stereoselective synthesis and antiviral activity of D-2',3'-didehydro-2',3'-dideoxy-2'-fluoro-4'-thionucleosides” (J Med Chem, 2002)

How the values were obtained:
[1] = Ratio of kinetic parameter Kcat to that of binding affinity towards adenosine deaminase KM.
Summary of the method: (§1)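 Calf intestinal mucosa adenosine deaminase (0.15 units) in pH 7.4 phosphate buffer (2 mL) at 25 °C, with substrate at 15-100 µM. Hydrolysis was followed by UV absorbance at 265 nm, and substrate concentration was derived from the absorbance change. Initial rates came from graphical fitting of concentration versus time.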

[2] = target: T1, Adenosine deaminase (Bos taurus) (UniProt P56658); test: Kinetic parameter Kcat of compound used as substrate for Adenosine deaminase was evaluated; summary of the method: as §1
T1 sequence (whole entry): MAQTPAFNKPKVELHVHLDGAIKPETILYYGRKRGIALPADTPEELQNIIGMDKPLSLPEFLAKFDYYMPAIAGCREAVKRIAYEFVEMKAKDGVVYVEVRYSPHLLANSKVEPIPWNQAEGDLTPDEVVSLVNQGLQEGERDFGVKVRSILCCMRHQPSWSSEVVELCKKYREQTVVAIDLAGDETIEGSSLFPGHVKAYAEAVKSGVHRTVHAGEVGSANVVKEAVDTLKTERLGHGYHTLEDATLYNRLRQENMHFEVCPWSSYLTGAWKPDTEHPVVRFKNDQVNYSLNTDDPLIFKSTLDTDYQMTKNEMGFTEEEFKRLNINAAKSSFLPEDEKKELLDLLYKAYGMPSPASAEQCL

Row | SMILES | k cat/Km [1] [M⁻¹ s⁻¹] | k cat [2] [s⁻¹]
1 | Nc1ncnc2c1ncn2[C@@H]1O[C@H](CO)[C@@H](O)[C@H]1O | 3.1e+06 | 76.4
2 | Nc1ncnc2c1ncn2[C@@H]1S[C@H](CO)C=C1F | 50000 | 0.94
